ChEMBL document CHEMBL3593239, “PABA/NO lead optimization: Improved targeting of cytotoxicity to glutathione S-transferase P1-overexpressing cancer cells” (Bioorg Med Chem, 2015)
Calls of active or inactive are those of the source. The calls are words filed in the database; no cut-off is given here.

How the values were obtained:
[1] = Stability of the compound in phosphate buffer assessed as first-order initial rate constant for hydrolysis at pH 7.4 at 25 degC by HPLC trapping method; assay type: physicochemical
[2] = target: T1, Glutathione S-transferase P (Homo sapiens, UniProt P09211); assay: Drug metabolism in phosphate buffer assessed as formation of GSTP1 (unknown origin)-mediated (S)-2-amino-5-((R)-1-(carboxymethylamino)-3-(4-cyano-5-(4-(methylamino)benzoyloxy)-2-nitrophenylthio)-1-oxopropan-2-ylamino)-5-oxopentanoic acid at 1 uM at pH 7.4 at 37 degC after 1 to 30 mins by LC-MS/MS analysis in presence of GSH; assay type: ADME; details: pH 7.4, 1 µM
Method in brief: (§1)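 Test compound at 1 µM reacted with 4 mM GSH containing 4 nM GSTP1 in 0.1 M phosphate, pH 7.4, at 37 °C. Products identified by LC–MS traces taken at 60 s and 30 min.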

[3] = test system: HL-60; assay: Induction of apoptosis in human HL60 cells assessed as cleavage of PARP at 10 uM after 24 hrs by Western blot analysis; assay type: functional, cell-based
[4] = test system: HL-60; assay: Induction of SAPK/JNK phosphorylation in human HL-60 cells at 5 to 20 uM after 24 hrs by Western blot analysis
[5] = Stability of the compound in phosphate buffer assessed as first-order initial rate constant for hydrolysis at pH 7.4 at 37 degC by HPLC trapping method; assay type: physicochemical
[6] = target: T1, Glutathione S-transferase P; assay: Prodrug conversion in phosphate buffer assessed as GSTP1 (unknown origin)-mediated nitric oxide release at 1 uM at pH 7.4 at 37 degC after 1 to 30 mins by LC/MS-MS analysis; assay type: ADME; details: pH 7.4, 1 µM; method in brief: as §1
[7] = test system: HL-60; assay: Induction of apoptosis in human HL60 cells assessed as activation of caspase 7 at 10 uM after 24 hrs by Western blot analysis; assay type: functional, cell-based
[8] = target: T2, Glutathione S-transferase A1 (Homo sapiens, UniProt P08263); assay: Drug metabolism in phosphate buffer assessed as ratio of GSTA1 (unknown origin)-mediated (S)-2-amino-5-((R)-1-(carboxymethylamino)-3-(4-cyano-5-hydroxy-2-nitrophenylthio)-1-oxopropan-2-ylamino)-5-oxopentanoic acid formation from nitric oxide release pathway to GSTA1 (unknown origin)-mediated (Z)-1-(4-cyano-5-hydroxy-2-nitrophenoxy)-3,3-dimethyltriaz-1-ene 2-oxide formation from nitric oxide retained pathway at 1 uM at pH 7.4 at 37 degC after 30 mins by LC-MS/MS analysis in presence of GSH; assay type: ADME; details: pH 7.4, 0.5 h
T2 sequence (P08263 whole entry): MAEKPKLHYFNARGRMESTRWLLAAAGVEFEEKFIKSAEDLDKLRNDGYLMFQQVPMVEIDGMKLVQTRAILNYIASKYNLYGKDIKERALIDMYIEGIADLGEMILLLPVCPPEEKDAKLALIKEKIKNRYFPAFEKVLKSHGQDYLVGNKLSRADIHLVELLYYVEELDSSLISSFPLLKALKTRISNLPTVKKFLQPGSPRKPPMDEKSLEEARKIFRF
Method in brief: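 Products analysed by LC–MS. The ratio is the NO-release-pathway product over the NO-retained-pathway phenolic product.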

[9] = target: T1, Glutathione S-transferase P; assay: Prodrug conversion in phosphate buffer assessed as GSTP1 (unknown origin)-mediated nitric oxide release […] measured per mol of compound at pH 7.4 at 37 degC by chemiluminescence assay in presence of GSH; assay type: ADME
[10] = test system: HL-60; assay: Cytotoxicity against human HL60 cells assessed as growth inhibition after 72 hrs by MTT assay; assay type: functional, cell-based; details: HL-60, 72 h
Method in brief: (§2)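 HL-60 and U937 cells from ATCC, grown per supplier protocol, seeded and exposed to increasing concentrations for 72 h. Viability was read with a Promega assay run per the manufacturer's protocol. Six repeats per concentration, three independent experiments. IC50 derived by curve fitting.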

[11] = target: T1, Glutathione S-transferase P; assay: Drug metabolism in human HL-60 cells assessed as GSTP1-mediated metabolite formation at 1 uM after 10 mins by LC-MS/MS analysis; assay type: ADME, cell-based; details: hl-60, 10 min
Method in brief: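 HL-60 cells plated in flasks and incubated overnight at 37 °C, then treated with 1 µM compound for varying times. Cells broken by two freeze (−80 °C)/thaw (37 °C) cycles in 0.1% formic acid/acetonitrile 3:7. Precipitate spun out at 14,000g for 15 min. Supernatant filtered and analysed by LC–MS/MS on C18 with acetonitrile/water/0.1% formic acid gradient and ESI-QTOF detection.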

[12] = test system: U-937; assay: Cytotoxicity against human U937 cells assessed as growth inhibition after 72 hrs by MTT assay; assay type: functional, cell-based; details: U-937, 72 h; method in brief: as §2
[13] = test system: HL-60; assay: Induction of apoptosis in human HL60 cells assessed as activation of caspase 8 at 10 uM after 24 hrs by Western blot analysis; assay type: functional, cell-based
[14] = Stability of the compound in phosphate buffer assessed as pseudo-first order rate constant at pH 7.4 at 37 degC by HPLC trapping method in presence of GSH; assay type: physicochemical

T1 sequence (P09211 whole entry): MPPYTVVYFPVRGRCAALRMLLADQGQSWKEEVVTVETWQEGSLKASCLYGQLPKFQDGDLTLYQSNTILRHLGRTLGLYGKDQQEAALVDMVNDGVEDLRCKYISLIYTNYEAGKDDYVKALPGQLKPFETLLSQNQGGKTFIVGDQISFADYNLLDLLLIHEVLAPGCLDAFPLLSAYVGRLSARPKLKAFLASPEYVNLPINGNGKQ

Question: With `CNc1ccc(C(=O)Oc2cc(O/N=[N+](\[O-])N(C)C)c([N+](=O)[O-])cc2C#N)cc1` as the compound, how does the K [1] read?
Answer: Its K is 0.3 ×10⁻⁵ /s.

Question: What about the Drug metabolism [2] of the same compound?
Answer: Its Drug metabolism is “metabolite_detected”.

Question: And the Activity [3]?
Answer: The Activity was “Active”.

Question: What about the Activity [4] of the same compound?
Answer: The Activity was “Active”.

Question: And the K [5]?
Answer: Its K is 1.1 ×10⁻⁴ /s.

Question: And the Drug metabolism [6]?
Answer: Its Drug metabolism is “metabolite_detected”.

Question: And the Activity [7]?
Answer: The Activity was “Active”.

Question: And the Ratio [8]?
Answer: Its Ratio is 1.

Question: And the NO yield [9]?
Answer: Its NO yield is > 1.9 mol/mol.

Question: What about the IC50 [10] of the same compound?
Answer: The IC50 was 9 µM.

Question: And the Drug metabolism [11]?
Answer: The Drug metabolism was “metabolite_detected”.

Question: And the IC50 [12]?
Answer: The IC50 was 6.5 µM.

Question: What about the Activity [13] of the same compound?
Answer: Its Activity is “Active”.

Question: What about the K [14] of the same compound?
Answer: Its K is 5.1 ×10⁻³ /s.
